Screening results from PubChem.
Most compounds without a hit are left out; they make up all but 1.7% or so of the library.
Scp1 inh: inhibitors of human Scp-1 phosphatase; inhibition, % at 20 µM; 0.88% of 340,000 active; Recombinant Scp1, phosphopeptide, malachite green phosphate absorbance; Q9GZU7;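 active means inhibition above about 50% at 20 µM, limit read from the data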;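 further: plate controls were DMSO wells with enzyme for no effect and wells lacking enzyme for full effect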
Target sequence (Q9GZU7 76-261 limits assumed): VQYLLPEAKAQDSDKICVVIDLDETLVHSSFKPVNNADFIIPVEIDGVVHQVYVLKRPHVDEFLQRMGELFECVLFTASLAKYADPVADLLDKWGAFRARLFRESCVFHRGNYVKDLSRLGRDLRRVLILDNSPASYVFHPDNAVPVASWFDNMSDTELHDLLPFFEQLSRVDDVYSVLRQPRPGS
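Incubation: 45 min enzyme reaction at room temperature / System: truncated SCP-1 phosphatase (76-261aa) / Reagent: Phospho 17-mer peptide substrate / Buffer or medium: Acidic Tris acetate buffer with magnesium and detergent / Signal: absorbance at 630 nm / Doses: one concentration, 20 µM, with 1.0% DMSO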
SUMO1-SIM PPI: modulators of human SUMO1-mediated protein-protein interactions. 0.33% of 360,000 active. P63165. SUMO1 binding to a labelled peptide, TR-FRET, 1 h. inhibition, % at 20 µM; in the data active means inhibition above about 37%
Target sequence (P63165 whole entry, looked up): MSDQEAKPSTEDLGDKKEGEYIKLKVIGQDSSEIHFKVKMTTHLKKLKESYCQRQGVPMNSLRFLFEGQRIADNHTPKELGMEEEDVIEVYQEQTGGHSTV
STEP inh: inhibitors of human striatal-enriched phosphatase STEP; recombinant STEP, OMFP fluorogenic substrate, fluorescence; P54829; 0.25% of 360,000 active; inhibition, % at 20 µM;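 active means inhibition at 20 µM, scaled per plate between control wells, above about 37%, limit read from the data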;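 further: 0% = DMSO with enzyme and substrate and 100% = substrate only without enzyme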
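Material: STEP (striatal-enriched tyrosine phosphatase) enzyme, cell-free; Compound dosing: 20 µM single dose in 1% DMSO; Technique: fluorescence read at 480 nm ex / 540 nm em; Times: reaction 20 min, ambient temperature; Medium: 50 mM Bis-Tris pH 6.0 with 2.5 mM DTT and 0.005% Tween 20; Also added: OMFP at 25 µM.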
Pemphigus Ab inh: blocks pemphigus antibody binding to human desmoglein-3 | P32926 | DSG3-coupled beads, scFv-anti-DSG3-GFP binding, flow cytometry; active compounds read low | binding (percent of control), % at 10 µM | 0.48% of 310,000 active;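 active means binding more than 3 SD below its plate's average and above zero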;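 further: hits lower antibody fragment binding to DSG3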
LMPTP inh: LMPTP (human) inhibition. inhibition, % at 20 µM. P24666. 0.22% of 360,000 active. recombinant LMPTP-A, OMFP fluorogenic substrate, fluorescence intensity;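 active means compounds that cut the enzyme signal by at least half of the control window in the single-dose screen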;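 further: plate controls were DMSO wells with enzyme plus substrate for no effect and substrate without enzyme for full effect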
Target sequence (P24666 whole entry, looked up): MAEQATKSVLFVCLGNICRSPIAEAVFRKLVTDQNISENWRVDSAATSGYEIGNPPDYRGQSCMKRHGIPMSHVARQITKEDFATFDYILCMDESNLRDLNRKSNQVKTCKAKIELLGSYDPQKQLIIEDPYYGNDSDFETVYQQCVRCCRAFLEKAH
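Assay system: LMPTP-A, protein tyrosine phosphatase of low molecular weight / Medium: pH 6.0 Bis-Tris buffer with DTT and Triton X-100 / Schedule: 50 min enzyme reaction at room temperature, protected from light / Measured by: endpoint fluorescence intensity from OMFP dephosphorylation / Read-out basis: % inhibition relative to no-enzyme and uninhibited control wells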
* hit, by the source's call; i = inactive; . = no result shown.

SMILES	Scp1 inh	SUMO1-SIM PPI	STEP inh	Pemphigus Ab inh	LMPTP inh
CC1CCN(C(=O)Cn2cnc3c2c(=O)n(C)c(=O)n3C)c2ccccc2S1 (stereo not given)	-4.4	-3.0	1.5	98.7	0.4
Nc1ccc(C(=O)Nc2nc3ccccc3s2)cc1	60.4*	1.6	-0.5	101.9	-0.7
Cc1occc1C(=O)N=Nc1c(O)n(C)c2ccccc12	-7.3	-17.5	-1.4	83.7*	0.5
COc1cccc2c1C(=O)c1c(O)c3c(c(O)c1C2=O)C[C@@](O)(C(C)=O)C[C@@H]3O[C@H]1C[C@H](N)[C@H](O)[C@H](C)O1	-11.3	-72.2	-46.1	105.8	11.3
Cc1cc(C)nc(NC(=O)/C=C/c2ccccc2Cl)n1	-1.2	-10.4	0.2	105.0	-0.1
COc1cc(OC)cc(C(=O)OCc2cc3ccccc3[nH]c2=O)c1	-2.3	11.6	-1.6	80.0*	0.4
O=C1CC(SC(=S)C2CCCC2=O)C(=O)N1 (stereo not given)	.	30.3	11.6	101.9	0.6
Cc1ccsc1C(=O)OCC(=O)NCc1ccc2c(c1)OCO2	1.0	2.6	1.3	51.9*	-2.2
Cc1ccc(-n2ncc3c(=O)[nH]c(SCC(=O)N4CCC(C)CC4)nc32)cc1C	3.5	40.7*	-0.7	97.8	1.3
CCOC(=O)c1ccc2c(c1)nc(-c1ccc(F)cc1)c1nccn12	-0.8	47.8*	-0.6	101.4	-1.0
COc1cc(C(C)=O)cc(OC)c1O	-1.3	-1.9	-0.1	.	-0.7
Nc1ccc(O)c2c1C(=O)c1ccccc1C2=O	79.9*	13.1	36.7*	92.0	72.5*
Cc1nc2c(cc1C(=O)N/N=C/c1ccc([N+](=O)[O-])cc1)c(=O)n(C)c(=O)n2C	1.6	-11.2	-2.0	-7.8*	-0.4
N#CN/C(=N\S(=O)(=O)c1ccccc1)c1ccccc1	-5.7	-1.3	-1.7	96.3	-1.1
CC1(C)C[C@H]2C3=CCC4[C@@]5(C)CC[C@H](O)[C@](C)(CO)C5CC[C@@]4(C)[C@]3(C)CC[C@@]2(C)[C@H](O)[C@@H]1O (stereo not given in full)	-1.3	17.7	-3.2	101.2	-0.8
O=C(NC(c1ccccc1)c1ccccc1)c1ccc(CO)cc1	-3.4	0.4	-1.6	.	1.3
COc1ccc(CCNC(=O)c2ccc(OC)c(OC)c2)cc1OC	0.5	10.8	-2.7	101.1	0.3
O=C1C=CC2=C3c4cc(O)c(O)cc4CC3(O)COC2=C1O (stereo not given)	42.0	58.0*	10.9	.	67.0*
CCCCCn1c(=O)[nH]c2cc(C(=O)O)ccc2c1=O	1.6	-1.3	1.7	107.2	1.8
CCc1nc2ccc(C(=O)N3CCN(C(=O)c4ccco4)CC3)cn2c1N(C=O)Cc1ccc(OC)cc1	.	2.0	-1.4	.	-2.1
Cc1nn(-c2cccc(Cl)c2)c2nc(-c3ccco3)cc(C(=O)O)c12	13.8	39.9*	-1.4	97.4	0.5
CCN(CC(=O)Nc1ccccc1OC)C(=O)CCc1ccccc1	-5.8	40.5*	0.8	105.6	-0.1
O=S(=O)(c1ccccc1)N1CCN(CC(O)COc2ccc3c(c2)CCC3)CC1 (stereo not given)	-0.4	2.3	-1.0	78.7*	-0.9
CCOC(=O)c1ccc(Nc2sc(C(=O)c3cccc([N+](=O)[O-])c3)c(N)c2C#N)cc1	0.9	52.7*	-1.7	80.9	0.0
Cc1ccc(NC(=S)NN(C)c2nc(C)cnc2C)cc1	-8.3	39.9*	-2.0	99.3	-1.4
SMILES	Scp1 inh	SUMO1-SIM PPI	STEP inh	Pemphigus Ab inh	LMPTP inh
CCCCCn1c(=O)[nH]c2c(c1=O)CCC2	-3.6	-4.5	1.6	-1.0*	-0.2
O=C(CSc1nnc(SCc2ccccc2)s1)N/N=C/c1c[nH]c2ccccc12	-2.3	75.2*	4.2	93.4	12.2
O=C(C=Cc1ccccc1)c1ccc([N+](=O)[O-])cc1	-15.2	-36.8	1.4	114.1	-1.2
O=C(COC(=O)c1cc[n+]([O-])cc1)Nc1ccc([N+](=O)[O-])cc1	-6.2	-15.7	0.9	102.7	-1.6
C=C1c2cccc(O)c2C(=O)C2C(=O)[C@]3(O)C(=O)C(C(N)=O)C(=O)[C@@H](N(C)C)[C@@H]3[C@@H](O)[C@H]12 (stereo not given in full)	60.0*	72.7*	53.1*	89.2	81.3*
FC(F)Oc1ccc(NC(=S)NCc2ccccc2)cc1	0.3	-11.1	-1.7	97.2	-1.1
O=S(=O)(NCc1ccccc1)c1ccc(Cl)cc1	-16.6	2.6	-2.3	102.8	-0.5
Cc1ccc(NCCC(=O)c2ccccc2)cc1Cl	-6.1	-0.7	-1.3	89.1*	-1.1
COC[C@@H]1CCCN1[C@@H]1CS(=O)(=O)N[C@H]1COCc1ccccc1	.	0.5	0.0	.	-1.7
C#CCOCCOCCOCCNc1nc(N2CCN(C(=O)CCCCCCCCCCNC(=O)Cn3cc(C[C@@H](C)O)nn3)CC2)nc(N2CCN(C(=O)CCCCCCCCCCNC(=O)[C@H](CCCCN)n3cc(C[C@@H](C)CC)nn3)CC2)n1	33.4	26.0	4.2	116.4	5.8
CCCCN(CCCC)S(=O)(=O)c1ccc(NC(=O)CN2CCOCC2)cc1	-0.3	-1.7	2.2	99.9	1.0
CN(C(=O)COC(=O)c1ccc(-c2ccc(O)cc2)cc1)C1CCS(=O)(=O)C1 (stereo not given)	-5.8	38.6*	-1.0	69.9*	1.4
O=C(CSc1nc(-c2ccccc2)cc(=O)[nH]1)NCc1ccc2c(c1)OCO2	6.3	3.4	-14.0	67.9*	0.0
COc1cc(-c2nc(-c3ccc(Br)o3)no2)cc(OC)c1OC	-6.6	53.2*	3.1	95.7	1.5
COC(=O)C1=C(COc2ccccc2)NC(=O)NC1c1ccc(Cl)cc1 (stereo not given)	22.1	.	.	.	.
COc1ccc(-c2nnc3sc(CN4C(=O)c5ccccc5C4=O)nn23)cc1	-4.8	0.3	1.8	101.8	2.4
